Experiments:
[1] = test system: Platelet-derived growth factor receptor alpha (Homo sapiens), P16234 [V561D]; test: Inhibition of recombinant human PDGFRalpha (550 to end residues) V561D mutant at 1 uM using GGMEDIYFEFMGGKKK as substrate measured after 40 mins in presence of [gamma33P]ATP by scintillation counting method relative to control
[2] = species on record: Homo sapiens; test: Inhibition of recombinant human MAPKAPK2 A399G mutant (46 to end residues) at 1 uM using KKLNRTLSVA as substrate measured after 40 mins in presence of [gamma33P]ATP by scintillation counting method relative to control
Outline: (§1)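 Single-point inhibition at 1 µM was measured in the Eurofins KinaseProfiler panel. Values are the mean of two independent experiments.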

[3] = target: Myosin light chain kinase 2, skeletal/cardiac muscle (Homo sapiens) (UniProt Q9H1R3); test: Inhibition of recombinant full length human MYLK2 at 1 uM using KKLNRTLSFAEPG as substrate measured after 40 mins in presence of [gamma33P]ATP by scintillation counting method relative to control; outline: as §1
[4] = target: Fibroblast growth factor receptor 2 (Homo sapiens) (UniProt P21802); test: Inhibition of recombinant human FGFR2 (456 to 770 residues) at 1 uM using poly(Glu, Tyr) 4:1 as substrate measured after 40 mins in presence of [gamma33P]ATP by scintillation counting method relative to control
[5] = test system: RAF proto-oncogene serine/threonine-protein kinase (Homo sapiens), P04049 [Y340D,Y341D]; test: Inhibition of recombinant human c-RAF Y340D/Y341D double mutant ([…]) at 1 uM using inactive MEK1 as substrate measured after 40 mins in presence of [gamma33P]ATP by scintillation counting method relative to control
[6] = test system: Mast/stem cell growth factor receptor Kit (Homo sapiens), P10721 [V560G]; test: Inhibition of recombinant human cKit (544 to end residues) V560G mutant at 1 uM using GGMEDIYFEFMGGKKK as substrate measured after 40 mins in presence of [gamma33P]ATP by scintillation counting method relative to control; outline: as §1
[7] = test system: TGF-beta receptor type-1 (Homo sapiens), P36897 [T204D]; test: Inhibition of human TGFBR1 T204D mutant (200 to end residues) at 1 uM using casein as substrate measured after 40 mins in presence of [gamma33P]ATP by scintillation counting method relative to control
Outline: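 Percent inhibition of kinase activity at a single compound concentration, measured by the outsourced Eurofins KinaseProfiler panel. Values are the mean of two independent experiments.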

[8] = test system: Tyrosine-protein kinase ABL1 (Homo sapiens), P00519 [T315I]; test: Inhibition of recombinant human ABL T315I mutant (27 to end residues) at 1 uM using EAIYAAPFAKKK as substrate measured after 40 mins in presence of [gamma33P]ATP by scintillation counting method relative to control
[9] = target: NUAK family SNF1-like kinase 1 (Homo sapiens) (UniProt O60285); test: Inhibition of recombinant human ARK5 (2 to end residues) at 1 uM using KKKVSRSGLYRSPSMPENLNRPR as substrate measured after 40 mins in presence of [gamma33P]ATP by scintillation counting method relative to control
[10] = target: Casein kinase I isoform gamma-2 (Homo sapiens) (UniProt P78368); test: Inhibition of recombinant human CK1gamma2 (18 to end residues) at 1 uM using KRRRALS(p)VASLPGL as substrate measured after 40 mins in presence of [gamma33P]ATP by scintillation counting method relative to control
[11] = target: Rhodopsin kinase GRK7 (Homo sapiens) (UniProt Q8WTQ7); test: Inhibition of recombinant full-length human GRK7 at 1 uM using casein as substrate measured after 40 mins in presence of [gamma33P]ATP by scintillation counting method relative to control
[12] = target: CDK2/Cyclin A2 (Homo sapiens) (UniProt P24941+P20248); test: Inhibition of recombinant full-length human CDK2/cyclinA at 1 uM using Histone H1 as substrate measured after 40 mins in presence of [gamma33P]ATP by scintillation counting method relative to control; format: protein-complex assay
[13] = target: Insulin receptor (Homo sapiens) (UniProt P06213); test: Inhibition of recombinant human IR (1005 to 1310 residues) at 1 uM using KKSRGDYMTMQIG as substrate measured after 40 mins in presence of [gamma33P]ATP by scintillation counting method relative to control
[14] = target: DNA-dependent protein kinase catalytic subunit (Homo sapiens) (UniProt P78527); test: Inhibition of recombinant full-length human DNA-PK at 1 uM using GST-cMyc-p53 as substrate measured after 40 mins by fluorescence assay relative to control
[15] = test system: NCI-H1299; test: Induction of apoptosis in human H1299 cells assessed as late apoptotic cells at 0.25 uM after 48 hrs by AnnexinV-FITC/PI staining-based flow cytometric analysis (reference value: 1.77%); format: functional
[16] = test system: NCI-H1299; test: Induction of apoptosis in human H1299 cells assessed as necrotic cells at 1 uM after 48 hrs by AnnexinV-FITC/PI staining-based flow cytometric analysis (reference value: 0.9%); format: functional
[17] = target: Ribosomal protein S6 kinase alpha-6 (Homo sapiens) (UniProt Q9UK32); test: Inhibition of recombinant full-length human Rsk4 at 1 uM using LRRASLG as substrate measured after 40 mins in presence of [gamma33P]ATP by scintillation counting method relative to control
[18] = target: Tyrosine-protein kinase Lck (Homo sapiens) (UniProt P06239); test: Inhibition of recombinant full-length human LCK at 1 uM using Cdc2 peptide as substrate measured after 40 mins in presence of [gamma33P]ATP by scintillation counting method relative to control
[19] = target: Serine/threonine-protein kinase VRK1 (Homo sapiens) (UniProt Q99986); test: Inhibition of human VRK1 at 1 uM by radiometric method relative to control
[20] = target: Serine/threonine-protein kinase Chk1 (Homo sapiens) (UniProt O14757); test: Inhibition of full length recombinant human CHK1 at 1 uM using KKKVSRSGLYRSPSMPENLNRPR as substrate measured after 40 mins in presence of [gamma33P]ATP by scintillation counting method relative to control
[21] = species on record: Homo sapiens; test: Inhibition of recombinant human BrSK2 […] mutant (2 to end residues) at 1 uM using KKLNRTLSFAEPG as substrate measured after 40 mins in presence of [gamma33P]ATP by scintillation counting method relative to control
[22] = test system: Fibroblast growth factor receptor 1 (Homo sapiens), P11362 [V561M]; test: Inhibition of recombinant human FGFR1 V561M mutant (456 to 765 residues) at 1 uM using GGEEEEYFELVKKKK as substrate measured after 40 mins in presence of [gamma33P]ATP by scintillation counting method relative to control
[23] = target: Mitogen-activated protein kinase 14 (Homo sapiens) (UniProt Q16539); test: Inhibition of recombinant full-length human SAPK2a at 1 uM using myelin basic protein as substrate measured after 40 mins in presence of [gamma33P]ATP by scintillation counting method relative to control
Sequence of Mitogen-activated protein kinase 14 (Homo sapiens) (Q16539 whole entry): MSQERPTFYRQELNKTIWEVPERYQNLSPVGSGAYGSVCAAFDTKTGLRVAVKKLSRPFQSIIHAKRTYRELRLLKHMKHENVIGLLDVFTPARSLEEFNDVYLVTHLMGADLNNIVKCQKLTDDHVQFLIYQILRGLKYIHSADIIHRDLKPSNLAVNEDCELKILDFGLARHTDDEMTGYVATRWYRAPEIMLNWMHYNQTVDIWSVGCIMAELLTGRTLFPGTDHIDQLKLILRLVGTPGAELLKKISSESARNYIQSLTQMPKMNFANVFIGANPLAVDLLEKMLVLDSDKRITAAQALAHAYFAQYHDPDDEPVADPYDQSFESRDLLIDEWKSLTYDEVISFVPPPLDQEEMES

Sequence of RAF proto-oncogene serine/threonine-protein kinase (Homo sapiens), P04049 [Y340D,Y341D] (P04049 whole entry Y340D/Y341D): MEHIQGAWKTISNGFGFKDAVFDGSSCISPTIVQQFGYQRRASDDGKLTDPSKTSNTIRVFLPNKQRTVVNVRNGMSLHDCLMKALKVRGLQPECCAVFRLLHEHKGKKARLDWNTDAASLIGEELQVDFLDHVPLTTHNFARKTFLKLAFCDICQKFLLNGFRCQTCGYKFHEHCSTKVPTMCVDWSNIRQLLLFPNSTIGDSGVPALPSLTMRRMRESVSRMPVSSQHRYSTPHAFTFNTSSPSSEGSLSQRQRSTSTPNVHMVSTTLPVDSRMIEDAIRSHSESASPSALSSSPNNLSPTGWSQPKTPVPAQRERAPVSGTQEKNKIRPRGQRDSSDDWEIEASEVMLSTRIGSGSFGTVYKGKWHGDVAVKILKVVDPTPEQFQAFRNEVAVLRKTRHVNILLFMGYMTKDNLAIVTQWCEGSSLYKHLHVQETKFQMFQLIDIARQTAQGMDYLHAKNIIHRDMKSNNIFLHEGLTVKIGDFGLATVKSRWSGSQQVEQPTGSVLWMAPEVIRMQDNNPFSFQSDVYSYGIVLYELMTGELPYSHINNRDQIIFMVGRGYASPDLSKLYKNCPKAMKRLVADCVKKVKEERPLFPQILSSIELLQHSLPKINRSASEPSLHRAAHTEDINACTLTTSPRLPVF
Sequence of Ribosomal protein S6 kinase alpha-6 (Homo sapiens) (Q9UK32 whole entry): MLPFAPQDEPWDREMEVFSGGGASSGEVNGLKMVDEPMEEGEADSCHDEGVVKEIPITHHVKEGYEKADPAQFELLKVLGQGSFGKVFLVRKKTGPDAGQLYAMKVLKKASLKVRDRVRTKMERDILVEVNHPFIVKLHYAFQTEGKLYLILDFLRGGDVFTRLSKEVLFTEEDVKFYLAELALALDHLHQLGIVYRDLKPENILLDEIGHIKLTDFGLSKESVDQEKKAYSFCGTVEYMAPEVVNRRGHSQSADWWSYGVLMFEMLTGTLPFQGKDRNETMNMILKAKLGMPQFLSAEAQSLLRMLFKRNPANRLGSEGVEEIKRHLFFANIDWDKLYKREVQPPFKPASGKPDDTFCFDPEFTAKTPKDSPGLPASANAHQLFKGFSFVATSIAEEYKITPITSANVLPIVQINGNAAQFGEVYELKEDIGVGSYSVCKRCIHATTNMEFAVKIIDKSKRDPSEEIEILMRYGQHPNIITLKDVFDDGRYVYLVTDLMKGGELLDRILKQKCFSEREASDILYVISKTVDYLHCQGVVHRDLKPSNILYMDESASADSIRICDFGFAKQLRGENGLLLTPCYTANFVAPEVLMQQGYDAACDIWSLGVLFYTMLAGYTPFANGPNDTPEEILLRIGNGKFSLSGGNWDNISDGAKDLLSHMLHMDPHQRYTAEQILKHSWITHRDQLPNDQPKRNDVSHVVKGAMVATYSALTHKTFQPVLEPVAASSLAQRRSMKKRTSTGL
Sequence of Serine/threonine-protein kinase VRK1 (Homo sapiens) (Q99986 whole entry): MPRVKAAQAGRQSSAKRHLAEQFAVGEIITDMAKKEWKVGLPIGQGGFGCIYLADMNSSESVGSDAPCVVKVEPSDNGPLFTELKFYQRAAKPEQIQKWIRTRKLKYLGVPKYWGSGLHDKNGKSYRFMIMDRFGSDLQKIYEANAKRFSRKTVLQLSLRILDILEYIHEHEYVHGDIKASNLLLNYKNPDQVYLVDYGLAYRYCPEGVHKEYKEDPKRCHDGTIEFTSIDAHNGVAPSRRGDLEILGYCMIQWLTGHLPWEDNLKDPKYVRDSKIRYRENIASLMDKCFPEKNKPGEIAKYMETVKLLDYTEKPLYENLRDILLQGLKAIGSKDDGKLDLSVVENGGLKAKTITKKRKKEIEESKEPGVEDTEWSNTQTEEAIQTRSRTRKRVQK
Sequence of TGF-beta receptor type-1 (Homo sapiens), P36897 [T204D] (P36897 whole entry T204D): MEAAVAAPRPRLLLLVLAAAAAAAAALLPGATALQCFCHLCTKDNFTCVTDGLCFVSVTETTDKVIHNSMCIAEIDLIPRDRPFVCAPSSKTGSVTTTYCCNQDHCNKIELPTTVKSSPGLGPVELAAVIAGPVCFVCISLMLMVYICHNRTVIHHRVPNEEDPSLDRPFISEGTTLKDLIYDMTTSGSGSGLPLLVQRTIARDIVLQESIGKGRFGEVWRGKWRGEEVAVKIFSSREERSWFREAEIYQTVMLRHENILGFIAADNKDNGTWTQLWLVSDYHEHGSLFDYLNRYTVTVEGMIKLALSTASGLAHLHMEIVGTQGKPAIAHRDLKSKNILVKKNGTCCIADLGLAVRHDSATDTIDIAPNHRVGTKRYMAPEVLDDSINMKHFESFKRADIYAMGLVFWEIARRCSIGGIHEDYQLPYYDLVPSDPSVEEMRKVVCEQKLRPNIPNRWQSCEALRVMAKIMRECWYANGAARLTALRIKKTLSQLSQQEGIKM
Sequence of NUAK family SNF1-like kinase 1 (Homo sapiens) (O60285 whole entry, canonical isoform): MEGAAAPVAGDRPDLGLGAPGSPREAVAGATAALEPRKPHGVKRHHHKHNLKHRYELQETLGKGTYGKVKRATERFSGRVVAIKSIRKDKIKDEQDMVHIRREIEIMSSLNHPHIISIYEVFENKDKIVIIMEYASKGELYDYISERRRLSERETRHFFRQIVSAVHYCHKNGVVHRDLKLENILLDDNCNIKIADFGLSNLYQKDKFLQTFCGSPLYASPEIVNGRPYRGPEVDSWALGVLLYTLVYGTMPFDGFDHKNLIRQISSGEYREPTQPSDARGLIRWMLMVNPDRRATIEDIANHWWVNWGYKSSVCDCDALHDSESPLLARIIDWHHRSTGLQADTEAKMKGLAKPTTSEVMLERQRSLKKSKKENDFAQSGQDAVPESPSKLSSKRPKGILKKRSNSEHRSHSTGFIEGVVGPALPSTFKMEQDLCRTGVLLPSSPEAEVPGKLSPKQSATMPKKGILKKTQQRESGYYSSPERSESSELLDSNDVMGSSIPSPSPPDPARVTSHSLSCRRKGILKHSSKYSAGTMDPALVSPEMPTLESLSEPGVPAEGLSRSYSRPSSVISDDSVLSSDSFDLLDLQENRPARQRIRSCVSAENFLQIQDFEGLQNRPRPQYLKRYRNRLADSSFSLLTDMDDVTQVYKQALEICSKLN
Sequence of Myosin light chain kinase 2, skeletal/cardiac muscle (Homo sapiens) (Q9H1R3 whole entry, the tested form may be a part): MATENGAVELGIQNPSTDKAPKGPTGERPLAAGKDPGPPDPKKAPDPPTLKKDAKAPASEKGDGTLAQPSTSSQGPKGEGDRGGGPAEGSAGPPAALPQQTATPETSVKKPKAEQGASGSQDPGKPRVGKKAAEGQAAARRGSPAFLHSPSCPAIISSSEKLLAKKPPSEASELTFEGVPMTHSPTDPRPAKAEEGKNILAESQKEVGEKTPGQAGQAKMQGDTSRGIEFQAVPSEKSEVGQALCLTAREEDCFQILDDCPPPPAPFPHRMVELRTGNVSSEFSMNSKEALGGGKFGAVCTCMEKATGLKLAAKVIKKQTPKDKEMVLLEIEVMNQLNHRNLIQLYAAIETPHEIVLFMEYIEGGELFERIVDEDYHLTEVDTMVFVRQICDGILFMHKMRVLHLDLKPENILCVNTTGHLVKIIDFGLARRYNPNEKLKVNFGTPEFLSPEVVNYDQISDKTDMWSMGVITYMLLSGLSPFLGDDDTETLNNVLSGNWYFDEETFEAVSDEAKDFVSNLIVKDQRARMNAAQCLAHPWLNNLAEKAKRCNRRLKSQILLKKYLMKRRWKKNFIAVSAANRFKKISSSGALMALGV
Sequence of Fibroblast growth factor receptor 2 (Homo sapiens) (P21802 22-821 limits assumed): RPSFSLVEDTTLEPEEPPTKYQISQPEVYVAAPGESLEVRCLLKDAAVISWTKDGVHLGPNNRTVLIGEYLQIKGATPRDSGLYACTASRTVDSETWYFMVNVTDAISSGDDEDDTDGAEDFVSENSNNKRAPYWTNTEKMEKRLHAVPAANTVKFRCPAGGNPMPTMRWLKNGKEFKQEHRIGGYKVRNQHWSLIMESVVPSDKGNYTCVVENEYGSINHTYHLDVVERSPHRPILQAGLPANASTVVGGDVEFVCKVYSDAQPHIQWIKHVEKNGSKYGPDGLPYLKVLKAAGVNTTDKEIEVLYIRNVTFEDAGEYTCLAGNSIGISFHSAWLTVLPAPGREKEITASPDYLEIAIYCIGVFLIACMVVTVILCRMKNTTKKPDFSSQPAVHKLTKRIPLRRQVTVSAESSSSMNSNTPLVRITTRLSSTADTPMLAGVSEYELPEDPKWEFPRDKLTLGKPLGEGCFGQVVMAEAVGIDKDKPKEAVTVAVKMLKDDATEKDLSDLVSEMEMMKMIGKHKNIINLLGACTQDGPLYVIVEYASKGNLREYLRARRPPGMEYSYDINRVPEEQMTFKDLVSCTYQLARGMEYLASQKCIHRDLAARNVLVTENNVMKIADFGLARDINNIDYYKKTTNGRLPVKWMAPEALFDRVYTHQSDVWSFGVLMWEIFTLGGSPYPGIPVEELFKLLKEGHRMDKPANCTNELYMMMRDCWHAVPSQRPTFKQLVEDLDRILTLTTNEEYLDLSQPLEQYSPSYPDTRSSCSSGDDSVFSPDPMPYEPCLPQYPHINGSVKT

SMILES: CN(C)C(=O)c1cc2cnc(Nc3ccc(NC(=O)CCCCCCCN=C=S)cc3)nc2n1C1CCCC1
- inhibition [1]: 90%
- inhibition [2]: 1%
- inhibition [3]: 12%
- inhibition [4]: 27%
- inhibition [5]: 33%
- inhibition [6]: 54%
- inhibition [7]: 13%
- inhibition [8]: 38%
- inhibition [9]: 79%
- inhibition [10]: 20%
- inhibition [11]: 9%
- inhibition [12]: 58%
- inhibition [13]: -6%
- inhibition [14]: 9%
- Activity [15]: 2.24%
- Activity [16]: 3.64%
- inhibition [17]: 38%
- inhibition [18]: 33%
- inhibition [19]: 0%
- inhibition [20]: -9%
- inhibition [21]: 14%
- inhibition [22]: 86%
- inhibition [23]: 20%

— ChEMBL document CHEMBL4376814, “Novel cyclin-dependent kinase 9 (CDK9) inhibitor with suppression of cancer stemness activity against non-small-cell lung cancer” (Eur J Med Chem, 2019)
